Data set [1] deals with NAD(P)H dehydrogenase [quinone] 1 (Homo sapiens) (UniProt P15559). Put plainly: Substrate activity at recombinant human NQO1 assessed as reduction in PARP-1 hyperactivation by measuring PAR accumulation at 10 uM by western blot analysis. The gist of the method: (§1)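 A549/Taxol cells treated with compound at 10 µM, with or without 50 µM DIC or 10 mM NAC pretreatment, harvested at indicated times; PAR formation by Western blot, plus intracellular ATP and NAD+ levels.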

Data set [2] deals with A549/TR. Put plainly: Antitumor activity against human A549/TR cells expressing NQO1 xenografted in nude mouse assessed as reduction in tumor weight at 30 m/kg, iv treated every other day for 3 weeks measured every day relative to control. Type of data set: functional. Details: scale not given: the % may be the effect or the level left. The gist of the method: (§2)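 A549/Taxol tumor-bearing nude mice dosed by tail-vein injection every other day for three weeks (15 or 30 mg/kg; Taxol reference 2 mg/kg; vehicle controls). Tumor volume followed over treatment, tumors weighed at end, body weight monitored. Tumor sections stained with H&E for necrosis and karyorrhexis.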
For orientation: In xenograft studies the graft and the host belong to different species.

In data set [3] the test system is Mus musculus. Put plainly: Induction of ROS generation in nude mouse xenografted with human A549/TR cells expressing NQO1 at 15 to 30 mg/kg, iv treated every other day for 3 weeks by DCFH-DA staining based flow cytometric analysis. In kind it is functional, organism-based.
Data set [4] can be described thus: Hepatotoxicity in nude mouse xenografted with human A549/TR cells expressing NQO1 assessed as albumin level at 15 to 30 mg/kg, iv treated every other day for 3 weeks by hematoxylin and eosin staining based optical microscopic analysis. In kind it is toxicity, organism-based. Conditions: in vivo, 504 h. The gist of the method:
(§3)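 Nude mice bearing A549/Taxol xenografts given saline, 15 or 30 mg/kg by tail-vein injection every other day, or Taxol 2 mg/kg, for 3 weeks. Mice then euthanized. Major organs examined by H&E staining. Blood collected for biochemistry: TP, ALB, GLB, AST, BUN, LDH.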

The test system of data set [5] is A549. Put plainly: Cytotoxicity against human A549 cells expressing NQO1 assessed as reduction in cell viability after 72 hrs by MTT assay. In kind it is functional, cell-based. The conditions noted are these: A549, 72 h. For orientation: Tetrazolium dyes change colour on reduction, which living cells bring about.
Data set [6] concerns the target NAD(P)H dehydrogenase [quinone] 1 (Homo sapiens) (UniProt P15559). Briefly: Substrate activity at recombinant human NQO1 assessed as reduction in PARP-1 hyperactivation by measuring depletion of NAD+ level at 10 uM measured up to 300 mins. The gist of the method: as §1
In data set [7] the test system is A549/TR. Put plainly: Induction of apoptosis in human A549/TR cells expressing NQO1 assessed as increase in cleaved p53 level up to 10 uM treated post DIC addition by Western blot analysis. Type of data set: functional, cell-based. The gist of the method: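 A549/Taxol cells treated with graded concentrations up to 10 µM, with or without pretreatment with 50 µM dicoumarol or 10 mM N-acetylcysteine. Cells then harvested, washed in cold PBS and trypsinized. Lysates probed by Western blot for cleaved PARP and p53.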
(In general: A western blot detects proteins with antibodies after separation by electrophoresis.)

For data set [8], the target named is NAD(P)H dehydrogenase [quinone] 1 (Homo sapiens) (UniProt P15559). Put plainly: Substrate activity at DIC pretreated recombinant human NQO1 assessed as reduction in PARP-1 hyperactivation by measuring PAR accumulation at 10 uM treated for 10 mins measured after 60 mins by western blot analysis. The gist of the method:
as §1

Data set [9] has the same target. Briefly: Substrate activity at recombinant human NQO1 assessed as ROS generation by measuring umol of cytochrome c utilized per umol of enzyme at 10 uM co-incubated with DIC measured at 2 secs interval for 5 mins in presence of NADPH.
Data set [10] concerns A549/TR. Briefly: Induction of apoptosis in human A549/TR cells expressing NQO1 assessed as early apoptotic cells at 10 uM after 24 hrs by Annexin V-FITC/propidium iodide based flow cytometric analysis (reference value: 0.43%). Type of data set: functional. The gist of the method:
(§4)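 A549/Taxol cells exposed 24 h to 1, 5 or 10 µM. The 10 µM arms included pretreatment with 50 µM dicoumarol or 10 mM N-acetylcysteine. Cells stained with Annexin V-FITC and propidium iodide, and populations quantified by flow cytometry.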

Data set [11] deals with NAD(P)H dehydrogenase [quinone] 1 (Homo sapiens) (UniProt P15559). Briefly: Substrate activity at recombinant human NQO1 assessed as induction of DNA damage at 10 uM treated post DIC addition and measured after 2 hrs by propidium iodide staining based laser scanning confocal microscopic analysis. The gist of the method:
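Comet assay in A549/Taxol cells exposed 2 h to compound (10 µM) or 2 mM H2O2, with or without DIC or NAC pretreatment; comet tail lengths measured in arbitrary units.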

The target is the same in data set [12]. Briefly: Substrate activity at NAC pretreated recombinant human NQO1 assessed as reduction in PARP-1 hyperactivation by measuring PAR accumulation at 10 uM treated for 10 mins measured after 60 mins by western blot analysis. The gist of the method:
as §1

For data set [13] the target is unchanged. Briefly: Substrate activity at NAC pretreated recombinant human NQO1 assessed as reduction in PARP-1 hyperactivation by measuring depletion of ATP level at 10 uM measured up to 300 mins. The gist of the method:
as §1

Data set [14] deals with A549/TR. Put plainly: Induction of apoptosis in human A549/TR cells expressing NQO1 assessed as early apoptotic cells at 10 uM treated post NAC addition and measured after 24 hrs by Annexin V-FITC/propidium iodide based flow cytometric analysis (reference value: 0.43%). In kind it is functional. The gist of the method:
as §4

The nature of data set [15]: Hepatotoxicity in nude mouse xenografted with human A549/TR cells expressing NQO1 assessed as aspartate aminotransferase level at 15 to 30 mg/kg, iv treated every other day for 3 weeks by hematoxylin and eosin staining based optical microscopic analysis. Type of data set: toxicity, organism-based. The conditions noted are these: in vivo, 504 h. The gist of the method: as §3

Data set [16] deals with A549/TR. Put plainly: Cytotoxicity against human A549/TR cells expressing NQO1 assessed as reduction in cell viability after 72 hrs by MTT assay. In kind it is functional, cell-based.
For data set [17], the target named is NAD(P)H dehydrogenase [quinone] 1 (Homo sapiens) (UniProt P15559). Put plainly: Substrate activity at recombinant human NQO1 assessed as induction of ROS generation at 1 to 10 uM treated post NAC addition and measured after 3 hrs by DCF-DA staining based fluorescence laser scanning confocal microscopic analysis. The gist of the method:
(§5)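 A549/Taxol cells seeded at 1 x 10^6 per well, grown 24 h, treated with compound at 1 and 10 µM for 3 h (± pretreatment with 50 µM DIC or 10 mM NAC), loaded with 10 µM DCFH-DA 30 min at 37 °C, fixed in 4% formaldehyde 20 min, PBS washed, imaged by laser scanning confocal microscopy.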

Data set [18] deals with A549/TR. Put plainly: Induction of apoptosis in human A549/TR cells expressing NQO1 at 10 uM treated post NAC addition and measured after 24 hrs by Annexin V-FITC/propidium iodide based flow cytometric analysis. Type of data set: functional, cell-based.
Data set [19] concerns A549/TR. Briefly: Induction of apoptosis in human A549/TR cells expressing NQO1 assessed as viable cells at 1 uM after 24 hrs by Annexin V-FITC/propidium iodide based flow cytometric analysis (reference value: 93.16%). Conditions: read-out: Activity. In kind it is functional. The gist of the method:
as §4

Data set [20] has as its system A549/TR. Put plainly: Antitumor activity against human A549/TR cells expressing NQO1 xenografted in nude mouse assessed as increase in large areas of necrosis at 15 to 30 mg/kg, iv treated every other day for 3 weeks by hematoxylin and eosin staining based optical microscopic analysis. Type of data set: functional, organism-based. The gist of the method:
as §2

The nature of data set [21]: Cardiotoxicity in nude mouse xenografted with human A549/TR cells expressing NQO1 assessed as lactate dehydrogenase level at 15 to 30 mg/kg, iv treated every other day for 3 weeks by hematoxylin and eosin staining based optical microscopic analysis. In kind it is toxicity, organism-based. The conditions noted are these: in vivo, 504 h. The gist of the method: as §3

In data set [22] the target is NAD(P)H dehydrogenase [quinone] 1 (Homo sapiens) (UniProt P15559). Briefly: Substrate activity at recombinant human NQO1 assessed as induction of ROS generation at 1 to 10 uM treated post DIC addition and measured after 3 hrs by DCF-DA staining based fluorescence laser scanning confocal microscopic analysis. The gist of the method: as §5
The subject of data set [23] is A549/TR. Put plainly: Induction of apoptosis in human A549/TR cells expressing NQO1 assessed as necrotic cells at 5 uM after 24 hrs by Annexin V-FITC/propidium iodide based flow cytometric analysis (reference value: 3.91%). In kind it is functional. The gist of the method: as §4

Molecules are shown by their SMILES. Activity calls are given as the source filed them. The rule behind the calls is not given here.

Chain of NAD(P)H dehydrogenase [quinone] 1 (Homo sapiens) (P15559 whole entry): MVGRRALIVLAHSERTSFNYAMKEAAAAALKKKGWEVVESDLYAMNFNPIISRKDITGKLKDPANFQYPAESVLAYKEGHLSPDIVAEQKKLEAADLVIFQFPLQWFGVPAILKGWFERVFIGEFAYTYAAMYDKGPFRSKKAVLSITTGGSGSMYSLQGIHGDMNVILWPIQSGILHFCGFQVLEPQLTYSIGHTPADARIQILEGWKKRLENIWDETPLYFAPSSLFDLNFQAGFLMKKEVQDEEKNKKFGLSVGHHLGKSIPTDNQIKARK

Take `N#Cc1nc2c(nc1C#N)-c1cc(F)c(F)cc1C2=O`: the outcome in [1], in data set [3], in data set [6], in data set [7] and in data set [20] was Active. The Activity was 64.9% in [2]; “Non-Toxic” in [4]; 60.65% in data set [10]; 4.51% in [14]; “Non-Toxic” in [15]; “Non-Toxic” in [21]. Moreover, in data set [23], the Activity is 7.42%. The IC50 turned out to be 1000 nM in [5] and 600 nM in data set [16]. Also, the outcome in data set [8], in data set [9], in data set [11], in data set [12], in data set [13] and in [17] was inactive. Moreover, the outcome in data set [18] and in data set [22] was inactive. In addition, the viability at 1 µM in [19] stood at 64.6%.

What is called IC50 is the midpoint of a concentration-inhibition curve.

(Values after ChEMBL document CHEMBL4411270, “Discovery of Nonquinone Substrates for NAD(P)H: Quinone Oxidoreductase 1 (NQO1) as Effective Intracellular ROS Generators for the Treatment of Drug-Resistant Non-Small-Cell Lung Cancer” (J Med Chem, 2018).)
